Data set [1] in a line: Half life in rat plasma. The format is ADME, cell-free.
For data set [2], the target named is T1, Metabotropic glutamate receptor 5 (Homo sapiens, UniProt P41594). Put plainly: Negative allosteric modulation of human mGluR5 expressed in HEK293 cells assessed as calcium mobilization by FLIPR assay. The format is functional, cell-based. Background: A change in cytosolic calcium serves as a functional read-out for many receptors and channels.
Target sequence in this assay (P41594 whole entry): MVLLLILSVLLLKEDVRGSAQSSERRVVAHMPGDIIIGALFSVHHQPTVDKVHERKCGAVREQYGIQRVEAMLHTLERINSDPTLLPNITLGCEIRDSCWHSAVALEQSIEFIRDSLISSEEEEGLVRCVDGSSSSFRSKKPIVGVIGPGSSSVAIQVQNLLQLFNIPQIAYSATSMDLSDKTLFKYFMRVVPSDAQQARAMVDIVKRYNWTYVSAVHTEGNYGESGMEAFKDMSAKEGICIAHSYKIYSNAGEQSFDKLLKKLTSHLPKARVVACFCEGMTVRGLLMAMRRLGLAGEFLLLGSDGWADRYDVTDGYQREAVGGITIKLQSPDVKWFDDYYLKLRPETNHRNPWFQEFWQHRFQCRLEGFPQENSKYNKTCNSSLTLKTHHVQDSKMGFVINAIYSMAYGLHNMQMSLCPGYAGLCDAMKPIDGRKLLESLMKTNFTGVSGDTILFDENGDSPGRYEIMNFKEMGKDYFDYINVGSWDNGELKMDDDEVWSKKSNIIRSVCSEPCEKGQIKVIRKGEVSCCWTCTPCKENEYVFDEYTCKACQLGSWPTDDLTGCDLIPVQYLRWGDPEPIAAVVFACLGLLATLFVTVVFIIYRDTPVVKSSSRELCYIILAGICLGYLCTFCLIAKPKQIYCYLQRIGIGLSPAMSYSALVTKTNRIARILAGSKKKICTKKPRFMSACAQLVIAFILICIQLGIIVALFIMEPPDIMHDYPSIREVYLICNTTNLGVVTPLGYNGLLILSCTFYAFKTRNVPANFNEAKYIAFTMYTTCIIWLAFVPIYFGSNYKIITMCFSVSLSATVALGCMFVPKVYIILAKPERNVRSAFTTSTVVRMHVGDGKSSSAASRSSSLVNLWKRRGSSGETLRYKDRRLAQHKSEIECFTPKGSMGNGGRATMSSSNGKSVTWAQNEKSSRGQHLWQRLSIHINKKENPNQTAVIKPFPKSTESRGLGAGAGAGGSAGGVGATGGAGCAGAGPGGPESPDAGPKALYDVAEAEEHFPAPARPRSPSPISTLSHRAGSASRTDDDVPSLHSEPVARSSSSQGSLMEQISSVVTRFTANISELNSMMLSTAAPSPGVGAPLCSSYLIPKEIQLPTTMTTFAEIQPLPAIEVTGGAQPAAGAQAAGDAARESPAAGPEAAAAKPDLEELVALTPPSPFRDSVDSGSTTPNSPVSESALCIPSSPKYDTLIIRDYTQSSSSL
The target in data set [3] is T1, Metabotropic glutamate receptor 5. Put plainly: Negative allosteric modulation of human mGluR5 expressed in HEK293 cells assessed as calcium mobilization at 10 uM by FLIPR assay. The format is functional, cell-based.
Target sequence in this assay (P41594 21-1212 limits assumed): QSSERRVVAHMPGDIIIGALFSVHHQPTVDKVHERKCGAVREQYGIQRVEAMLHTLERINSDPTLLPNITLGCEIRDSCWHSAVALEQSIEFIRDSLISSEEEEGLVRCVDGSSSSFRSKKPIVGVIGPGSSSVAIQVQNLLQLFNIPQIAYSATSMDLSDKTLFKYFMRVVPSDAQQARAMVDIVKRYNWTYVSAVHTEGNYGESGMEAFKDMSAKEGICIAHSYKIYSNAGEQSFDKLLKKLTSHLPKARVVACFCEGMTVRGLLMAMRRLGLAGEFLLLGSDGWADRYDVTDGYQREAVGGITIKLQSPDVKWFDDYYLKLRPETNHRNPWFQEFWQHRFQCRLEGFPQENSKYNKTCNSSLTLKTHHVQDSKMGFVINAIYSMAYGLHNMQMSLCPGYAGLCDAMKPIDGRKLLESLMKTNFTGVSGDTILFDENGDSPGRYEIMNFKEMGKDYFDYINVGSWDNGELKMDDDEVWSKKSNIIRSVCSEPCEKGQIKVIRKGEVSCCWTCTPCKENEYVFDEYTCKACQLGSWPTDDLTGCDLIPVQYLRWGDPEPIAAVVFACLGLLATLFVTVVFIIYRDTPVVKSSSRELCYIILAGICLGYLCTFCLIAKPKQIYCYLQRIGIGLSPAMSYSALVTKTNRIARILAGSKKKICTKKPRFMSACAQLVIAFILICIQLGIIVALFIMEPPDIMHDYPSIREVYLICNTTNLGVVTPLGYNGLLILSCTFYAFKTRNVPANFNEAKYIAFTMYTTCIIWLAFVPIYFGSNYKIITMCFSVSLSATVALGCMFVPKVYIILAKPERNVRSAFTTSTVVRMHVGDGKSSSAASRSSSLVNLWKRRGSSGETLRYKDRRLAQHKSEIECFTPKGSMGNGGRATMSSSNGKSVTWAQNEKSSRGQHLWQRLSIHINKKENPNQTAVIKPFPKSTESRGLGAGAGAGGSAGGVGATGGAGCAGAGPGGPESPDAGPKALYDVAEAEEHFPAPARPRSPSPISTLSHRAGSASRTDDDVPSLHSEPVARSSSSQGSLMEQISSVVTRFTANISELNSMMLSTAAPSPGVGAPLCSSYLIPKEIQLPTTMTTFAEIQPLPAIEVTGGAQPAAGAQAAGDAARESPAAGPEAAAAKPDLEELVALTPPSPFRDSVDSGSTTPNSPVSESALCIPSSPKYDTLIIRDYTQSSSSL
Data set [4] shares this target. The data set is described as follows: Negative allosteric modulation of human mGluR5 expressed in HEK293 cells assessed as calcium mobilization at 2 uM by FLIPR assay. In kind it is functional, cell-based.
Target sequence in this assay (P41594 21-1212 limits assumed): as above
The test system of data set [5] is Mus musculus. The data set is described as follows: Antidepressant activity in ip dosed ICR mouse assessed as decrease in immobility time administered 1 hr before test measured for 4 mins following training for 2 mins by forced swimming test.
A short description of data set [6]: Half life in human liver microsomes. The following applies: liver microsomes. (In general: Microsomes from liver hold many membrane-bound enzymes, among them those of drug oxidation.)
Data set [7] is described as follows: Half life in mouse liver microsomes. The settings on record: liver microsomes.
Data set [8] in a line: Oral bioavailability in mouse. The format is ADME, organism-based. The settings on record: in vivo. Summed up: (§1)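 Oral bioavailability (F) determined in mice and rats. Dosing vehicle 5% DMSO + 5% Cremophore.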
A short description of data set [9]: Oral bioavailability in rat. The following applies: in vivo. In kind it is ADME, organism-based. An outline of the steps:
as §1

Data set [10] deals with Mus musculus. Put plainly: Toxicity in ICR mouse assessed as induction of locomotor activity at 1 to 30 mg/kg, ip. The format is organism-based. The arrangement: dose 1-30 mg/kg, route intraperitoneal. The following applies: in vivo. An outline of the steps: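 Locomotor activity tests in mice, run to separate antidepressant effect from hyperactivity. Compound given intraperitoneally over a dose range of 1 mg/kg to 30 mg/kg.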

The nature of data set [11]: Half life in rat liver microsomes. The settings on record: liver microsomes.
Another data set concerns Rattus norvegicus. The data set is described as follows: Antidepressant activity in rat assessed as decrease in immobility time at 10 mg/kg, ip by forced swimming test. In kind it is functional. Set-up: scale not given: the % may be the effect or the level left. The settings on record: route intraperitoneal. An outline of the steps:
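Rat forced swim test with intraperitoneal dosing at 10 mg/kg. Read-out is % decrease in immobility duration. Dosing vehicle 5% DMSO + 5% Cremophore.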

The test system of data set [12] is Mus musculus. The data set is described as follows: Antidepressant activity in ICR mouse assessed as decrease in immobility time at 10 mg/kg, po administered 1 hr before test measured for 4 mins following training for 2 mins by forced swimming test. Set-up: scale not given: the % may be the effect or the level left. In kind it is functional. Summed up:
(§2)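 Mouse forced swim test: ICR mice dosed orally 1 h before testing; 2 min training, then immobility duration recorded over 4 min. Activity expressed as % decrease in immobility duration. Mean ± SEM, n = 8; Dunnett's multiple comparisons after one-way ANOVA (p < 0.05).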

Data set [13] has as its target Sodium-dependent dopamine transporter (Homo sapiens) (UniProt Q01959). Put plainly: Inhibition of DAT (unknown origin) at 10 uM.
Data set [14] concerns the target Muscarinic acetylcholine receptor M1 (Homo sapiens) (UniProt P11229). The data set is described as follows: Inhibition of muscarinic M1 receptor (unknown origin) at 10 uM.
For data set [15], the target named is 5-hydroxytryptamine receptor 2C (Homo sapiens) (UniProt P28335). Put plainly: Inhibition of 5-HT2C receptor (unknown origin) at 10 uM.
Data set [16] deals with Mus musculus. Put plainly: Antidepressant activity in ICR mouse assessed as decrease in immobility time at 50 mg/kg, po administered 1 hr before test measured for 4 mins following training for 2 mins by forced swimming test. The format is functional. Set-up: scale not given: the % may be the effect or the level left. Summed up: as §2
Data set [17] has as its target Sodium-dependent noradrenaline transporter (Homo sapiens) (UniProt P23975). The data set is described as follows: Inhibition of NET (unknown origin) at 10 uM.
For data set [18], the target named is Histamine H1 receptor (Homo sapiens) (UniProt P35367). The data set is described as follows: Inhibition of histamine H1 receptor (unknown origin) at 10 uM.
Data set [19] has as its target Alpha-1D adrenergic receptor (Homo sapiens) (UniProt P25100). The data set is described as follows: Inhibition of adrenergic alpha1D receptor (unknown origin) at 10 uM.
Data set [20] concerns the target Sodium-dependent serotonin transporter (Homo sapiens) (UniProt P31645). The data set is described as follows: Inhibition of SERT (unknown origin) at 10 uM.
The target in data set [21] is Muscarinic acetylcholine receptor M2 (Homo sapiens) (UniProt P08172). Put plainly: Inhibition of muscarinic M2 receptor (unknown origin) at 10 uM.
For data set [22], the target named is Amine oxidase [flavin-containing] B (Homo sapiens, UniProt P27338). The data set is described as follows: Inhibition of MAO-B (unknown origin) at 10 uM.
Data set [23] has as its target Amine oxidase [flavin-containing] A (Homo sapiens, UniProt P21397). Put plainly: Inhibition of MAO-A (unknown origin) at 10 uM.
Data set [24] deals with Adenosine receptor A2a (Homo sapiens) (UniProt P29274). Put plainly: Inhibition of adenosine A2A receptor (unknown origin) at 10 uM.
Adenosine receptor A2a (Homo sapiens), sequence (P29274 whole entry): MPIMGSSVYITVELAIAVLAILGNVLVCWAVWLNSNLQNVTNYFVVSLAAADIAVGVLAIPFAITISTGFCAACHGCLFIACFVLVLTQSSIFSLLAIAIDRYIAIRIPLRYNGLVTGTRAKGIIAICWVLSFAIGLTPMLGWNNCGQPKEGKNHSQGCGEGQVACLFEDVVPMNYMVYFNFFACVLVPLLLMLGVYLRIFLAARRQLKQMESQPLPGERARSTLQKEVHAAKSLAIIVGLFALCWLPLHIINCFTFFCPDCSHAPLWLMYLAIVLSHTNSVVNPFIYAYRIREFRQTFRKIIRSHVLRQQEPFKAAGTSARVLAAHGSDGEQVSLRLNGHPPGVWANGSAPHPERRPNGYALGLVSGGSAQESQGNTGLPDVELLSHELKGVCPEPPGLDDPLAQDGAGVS
In a further data set the target is Cytochrome P450 2C19 (Homo sapiens, UniProt P33261). The data set is described as follows: Inhibition of CYP2C19 (unknown origin) at 10 uM. In kind it is ADME.
A short description of data set [25]: Intrinsic clearance in human hepatocytes assessed per 10^6 cells. The format is ADME, cell-based, Hepatocyte. The following applies: read-out: CLH.
The target in the next data set is Cytochrome P450 3A4 (Homo sapiens, UniProt P08684). Put plainly: Inhibition of CYP3A4 (unknown origin) at 10 uM. In kind it is ADME.
A short description of data set [26]: Ratio of drug level in brain to plasma in Sprague-Dawley rat at 10 mg/kg, ip after 1 hr. The format is ADME, organism-based. The arrangement: dose 10 mg/kg, route intraperitoneal. The following applies: brain and plasma, read-out: BPR. An outline of the steps: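 Sprague–Dawley rats given a single 10 mg/kg intraperitoneal dose. Plasma and brain concentrations measured 1 h after dosing and expressed as a brain/plasma ratio.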

Another data set concerns the target Cytochrome P450 2C9 (Homo sapiens, UniProt P11712). Put plainly: Inhibition of CYP2C9 (unknown origin) at 10 uM. In kind it is ADME.
The next data set deals with hERG (KCNH2) (Homo sapiens, UniProt Q12809). Put plainly: Inhibition of human ERG at 10 uM.
Another data set concerns the target Cytochrome P450 2D6 (Homo sapiens, UniProt P10635). Put plainly: Inhibition of CYP2D6 (unknown origin) at 10 uM. In kind it is ADME.
Data set [27] concerns the target Metabotropic glutamate receptor 1 (Homo sapiens) (UniProt Q13255). Put plainly: Inhibition of mGluR1 (unknown origin) at 10 uM.
The next data set deals with Cytochrome P450 1A2 (Homo sapiens, UniProt P05177). The data set is described as follows: Inhibition of CYP1A2 (unknown origin) at 10 uM. In kind it is ADME.
Cytochrome P450 1A2, sequence (P05177 whole entry): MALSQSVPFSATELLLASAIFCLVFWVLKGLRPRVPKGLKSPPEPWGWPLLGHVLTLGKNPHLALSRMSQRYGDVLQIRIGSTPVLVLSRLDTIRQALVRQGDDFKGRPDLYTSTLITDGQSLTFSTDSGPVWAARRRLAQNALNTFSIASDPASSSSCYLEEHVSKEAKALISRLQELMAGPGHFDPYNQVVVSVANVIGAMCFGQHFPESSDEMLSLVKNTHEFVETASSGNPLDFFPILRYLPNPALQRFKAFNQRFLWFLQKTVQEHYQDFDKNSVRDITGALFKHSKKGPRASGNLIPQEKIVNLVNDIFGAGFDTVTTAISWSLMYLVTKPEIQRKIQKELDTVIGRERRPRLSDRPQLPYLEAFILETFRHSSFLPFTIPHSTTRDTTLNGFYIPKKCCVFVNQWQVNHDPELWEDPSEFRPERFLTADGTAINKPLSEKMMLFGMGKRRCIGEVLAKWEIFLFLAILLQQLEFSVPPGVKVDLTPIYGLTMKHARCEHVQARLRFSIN

SMILES strings stand for the structures. Calls of active or inactive are those of the source.

Data on seven compounds can be found in ChEMBL document CHEMBL2346654, “Discovery of biological evaluation of pyrazole/imidazole amides as mGlu5 receptor negative allosteric modulators” (Bioorg Med Chem Lett, 2013).

Cytochrome P450 2D6, sequence (P10635 whole entry): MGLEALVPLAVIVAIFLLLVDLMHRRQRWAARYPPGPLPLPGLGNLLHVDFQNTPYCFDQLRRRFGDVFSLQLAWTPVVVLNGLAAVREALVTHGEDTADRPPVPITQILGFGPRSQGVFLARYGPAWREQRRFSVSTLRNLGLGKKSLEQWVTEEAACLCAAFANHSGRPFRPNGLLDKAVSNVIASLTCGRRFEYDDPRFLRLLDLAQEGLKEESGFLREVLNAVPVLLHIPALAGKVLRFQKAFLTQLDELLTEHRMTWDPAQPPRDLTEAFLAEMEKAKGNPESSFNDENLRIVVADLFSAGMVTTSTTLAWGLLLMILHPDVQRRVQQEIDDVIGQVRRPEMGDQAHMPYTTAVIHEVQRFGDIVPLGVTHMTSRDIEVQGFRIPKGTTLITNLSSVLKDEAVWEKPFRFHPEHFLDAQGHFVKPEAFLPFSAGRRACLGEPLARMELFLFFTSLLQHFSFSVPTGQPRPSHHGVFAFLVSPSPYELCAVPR
Sodium-dependent serotonin transporter (Homo sapiens), sequence (P31645 whole entry, looked up): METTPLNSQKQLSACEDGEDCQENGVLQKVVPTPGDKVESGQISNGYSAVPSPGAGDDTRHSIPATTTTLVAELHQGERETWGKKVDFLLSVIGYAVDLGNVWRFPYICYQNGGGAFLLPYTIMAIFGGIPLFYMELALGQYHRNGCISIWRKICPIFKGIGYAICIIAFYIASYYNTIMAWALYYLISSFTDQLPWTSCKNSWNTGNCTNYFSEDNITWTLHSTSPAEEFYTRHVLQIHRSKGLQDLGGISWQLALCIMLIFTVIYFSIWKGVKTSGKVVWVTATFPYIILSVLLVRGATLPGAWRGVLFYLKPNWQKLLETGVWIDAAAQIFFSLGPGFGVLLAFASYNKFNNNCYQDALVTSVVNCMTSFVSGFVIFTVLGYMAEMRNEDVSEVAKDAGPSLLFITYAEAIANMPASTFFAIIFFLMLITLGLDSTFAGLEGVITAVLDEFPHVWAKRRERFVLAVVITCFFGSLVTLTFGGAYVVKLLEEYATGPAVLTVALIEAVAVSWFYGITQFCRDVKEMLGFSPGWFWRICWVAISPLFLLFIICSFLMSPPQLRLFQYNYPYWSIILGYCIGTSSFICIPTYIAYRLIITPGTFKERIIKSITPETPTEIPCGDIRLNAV
Cytochrome P450 2C9, sequence (P11712 whole entry): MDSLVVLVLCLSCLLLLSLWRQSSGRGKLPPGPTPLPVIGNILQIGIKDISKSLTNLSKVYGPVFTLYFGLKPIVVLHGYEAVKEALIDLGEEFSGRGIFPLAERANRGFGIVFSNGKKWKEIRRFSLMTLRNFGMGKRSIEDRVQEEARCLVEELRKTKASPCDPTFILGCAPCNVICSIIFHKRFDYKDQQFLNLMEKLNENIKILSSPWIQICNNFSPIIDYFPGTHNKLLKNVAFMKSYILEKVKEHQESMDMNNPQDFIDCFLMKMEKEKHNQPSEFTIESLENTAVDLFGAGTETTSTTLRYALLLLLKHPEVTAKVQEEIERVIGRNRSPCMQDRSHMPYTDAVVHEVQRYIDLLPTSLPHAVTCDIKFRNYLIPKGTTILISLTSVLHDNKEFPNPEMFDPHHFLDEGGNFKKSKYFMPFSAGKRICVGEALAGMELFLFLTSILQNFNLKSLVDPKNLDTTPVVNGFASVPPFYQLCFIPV

The half-life is the time needed for the level to fall by half in the phase considered. A word on the IC50: it is the concentration that gives 50% inhibition. The compound `Cc1cccc(NC(=O)c2cc(-c3ccccc3)n(C)n2)n1` gave a half-life in [1] below 1 h. Moreover, the half-inhibitory concentration (IC50) in data set [2] was determined as 95 nM.
The term inhibition denotes the relative decrease from the control value, in per cent. On to `Cc1cccc(NC(=O)c2nn(C)c(-c3ccccc3)c2-c2ccccc2)n1`, for which the inhibition in data set [3] is 26%.
Consider `Cc1cccc(NC(=O)c2nn(C)c(OC3CCNCC3)c2C)n1`, for which the inhibition in [4] amounted to 5.6%.
Usually ED50 stands for the dose at which the effect has come halfway, by size or by number of responders. The bioavailability is the share of a dose that reaches the circulation, judged against a reference dose that is usually intravenous. On to `Cc1cccc(NC(=O)c2nn(C)c(-c3ccc(F)cc3)c2C)n1`, for which the ED50 in the data set on Mus musculus [5] stood at 1.1 mg/kg. The half-life was determined as 1.37 h in data set [6], 0.6 h in data set [7] and 0.933 h in data set [11]. In addition, in data set [2], the IC50 turned out to be 1.1 nM. In addition, the bioavailability in data set [8] was 31%; in data set [9], below 2%. Further, the Activity result was “Non-toxic” in the data set with Mus musculus [10], 10.9% in the data set with Rattus norvegicus and 61.1% with Mus musculus [12].
`Cc1cccc(NC(=O)c2nn(C)c(-c3ccccc3)c2C)n1`: the half-life is above 3 h in data set [1], 1.1 h in [6], 0.3 h in data set [7] and 0.4 h in [11]. In addition, the values for the inhibition in [13], in data set [15] and in data set [17] were 60%, 66% and 63%, respectively. The inhibition result in data set [14], in data set [18], in data set [19], in data set [20], in data set [21] and in data set [24] was “inactive” in each case. Besides, the Activity in the data set with Mus musculus [16] was determined as 53.3%. The IC50 in data set [2] is 4.4 nM. The “inhibition (INH)” value in data set [22] and in data set [23] was “Not Active” throughout.
For `Cc1nc(C(=O)Nc2ccnc(Cl)n2)c(C)n1-c1ccc(F)cc1`, the “inhibition (INH)” value against Cytochrome P450 2C19, at Cytochrome P450 3A4, on Cytochrome P450 2C9, on Cytochrome P450 2D6 and on Cytochrome P450 1A2 was “Not Active” throughout. In [25], the hepatocyte CLint is 0.99 µL/min/1e6 cells. The figures for the half-life in data set [6], in data set [7] and in data set [11] were 4.72 h, 4.63 h and 2.75 h, respectively. Besides, in data set [2], the 50% inhibitory concentration (IC50) stood at 40.4 nM. In addition, the Kp at 1 h in data set [26] amounted to 1.63. Also, the inhibition at 10 µM against hERG (KCNH2) worked out at 13%. In [27], this compound came in with an inhibition of 10%. The Activity with Mus musculus [12] was 65.3%.
On to `Fc1ccc2nc(CCC#Cc3ccccn3)cn2c1` [DIPRAGLURANT], for which, in the data set with Mus musculus [16], the Activity amounted to 44.3%. Also, the IC50 in data set [2] stood at 20 nM.
